Hits are enriched below; roughly 2.2% of the tested compounds scored in any of these assays.
miR-122 sensor = miR-122 Renilla sensor signal increase in Huh7, primary screen, miR-122 inhibitor project, cell-based, single point, plate reader. Huh7 miR-122 Renilla luciferase sensor, 48 h; neutral wells = 0, positive control = 100. activation (reporter increase), % at 12.5 µM. hit rate 0.3% among 340,000;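 active = mean replicate activation score at least 90 and every replicate individually at or above 90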;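 also: higher luciferase means less miR-122 activity so hits act as miR-122 inhibitors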
Jurkat NFkB inh = inhibitors of induced NF-kB luciferase reporter, primary screen, TCR NF-kB activation inhibitor project, cell-based, luminescence, uHTS | Jurkat, PMA/ionomycin-induced NF-kB luciferase reporter | inhibition, % at 4 µM | hit rate 0.53% among 330,000 | AID 435003, 2010; in the data active = inhibition above about 50%
NR2E3 ag-1 = inhibitors of NR2E3-RetCOR corepressor binding, primary screen, NR2E3 agonist project, biochemical, TR-FRET, GST-NR2E3, biotin-RetCOR. inhibition of corepressor binding, % at 4.78 µM. hit rate 0.12% among 320,000. 1536-well. AID 2300, 2010. Photoreceptor-specific nuclear receptor (Homo sapiens), Q9Y5X4;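 active = percent inhibition above the cutoff of mean plus 3 SD of all tested compounds, set per screening campaign, cut at about 20% in these data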;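 also: 0% = DMSO wells and 100% = biotin wells as full block of FRET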
Target sequence (Q9Y5X4 whole entry, looked up): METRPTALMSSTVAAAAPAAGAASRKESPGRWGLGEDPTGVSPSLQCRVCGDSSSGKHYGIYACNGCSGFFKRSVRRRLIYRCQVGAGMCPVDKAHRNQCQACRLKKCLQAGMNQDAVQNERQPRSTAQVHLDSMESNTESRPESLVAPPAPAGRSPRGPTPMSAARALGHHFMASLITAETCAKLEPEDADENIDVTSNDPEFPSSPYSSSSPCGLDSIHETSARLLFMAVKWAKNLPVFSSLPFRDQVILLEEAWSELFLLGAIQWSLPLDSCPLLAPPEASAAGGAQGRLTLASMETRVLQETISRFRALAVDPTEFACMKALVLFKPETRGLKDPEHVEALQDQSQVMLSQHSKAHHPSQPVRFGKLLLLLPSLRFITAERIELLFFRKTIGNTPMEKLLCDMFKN
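Format: 1536-well format; test system: GST-NR2E3 and biotin-RetCOR proteins; read-out basis: percent inhibition of TR-FRET ratio; timing: 5 h incubation at 4 °C; detection: time-resolved FRET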
FGF22 binding = binders of human FGF22 protein, primary screen, FGF22 synaptogenesis inhibitor project, biophysical, thermal shift, single point. Fibroblast growth factor 22 (Homo sapiens), Q9HCT0. recombinant FGF22 thermal shift, SYPRO orange fluorescence; percent of sucrose octasulfate shift, DMSO zero. activity (Tm shift, normalised), % at 9.99 µM. hit rate 1.5% among 340,000. AID 651658, 2012;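 active = mean Tm shift, scaled 0 neutral to 100 positive control, at about 1.3% or above, every replicate too, limit read from the data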
Target sequence (Q9HCT0 whole entry, looked up): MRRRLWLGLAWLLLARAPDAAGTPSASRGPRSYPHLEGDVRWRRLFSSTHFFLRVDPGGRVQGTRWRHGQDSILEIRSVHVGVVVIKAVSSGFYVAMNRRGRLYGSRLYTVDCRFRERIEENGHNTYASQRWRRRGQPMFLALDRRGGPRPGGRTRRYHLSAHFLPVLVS
697 NFkB inh = inhibitors of PMA/ionomycin-induced NF-kB reporter, 697 cells, primary screen, B-cell NF-kB inhibitor project, cell-based, luminescence, uHTS; 697 B-cell NF-kB luciferase reporter, 16 h; inhibition, % at 4 µM; hit rate 0.33% among 330,000; AID 435022, 2010; in the data active = inhibition above about 35%
NR2E3 ag-2 = NR2E3 agonists in two-hybrid cells, primary screen, cell-based, luminescence, CHO-S, Gal4-NCOR/VP16-NR2E3. Photoreceptor-specific nuclear receptor (Homo sapiens), Q9Y5X4. luciferase. inhibition of corepressor binding, % at 3.98 µM. hit rate 0.35% among 360,000. AID 602229, 2012;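 active = inhibition above the mean of all tested compounds plus 3 SD, cut at about 70% in these data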;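 also: 0% = DMSO with NR2E3 transfected cells and 100% = cells lacking NR2E3 construct; higher means lower luciferase signal from less NR2E3 corepressor binding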
NR2E3 ag conf = NR2E3 agonist confirmation in cells, cell-based, luminescence, CHO-S two-hybrid; shares compounds with NR2E3 ag-2; CHO-S mammalian two-hybrid NR2E3-NCOR, luciferase luminescence; inhibition, % at 3.98 µM; hit rate 51% among 2,300; AID 624378, 2012;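 active = average inhibition above a cutoff equal to the mean inhibition of all tested compounds plus one SD, cut at about 70% in these data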;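 also: 0% = DMSO in NR2E3 cells and 100% = DMSO in cells lacking NR2E3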
VP16 counter = GAL4-VP16 reporter modulators, confirmation, counter-screen for NR2E3 agonist project, cell-based, luminescence, CHO-S, high throughput; shares compounds with NR2E3 ag-2; CHO-S GAL4-VP16 luciferase reporter; inhibition, % at 3.98 µM; hit rate 29% among 2,300;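 active = mean inhibition above a cutoff equal to the average over all tested compounds plus one standard deviation, cut at about 70% in these data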;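 also: luciferase from a UAS reporter driven by GAL4-VP16 transactivation; 0% = DMSO with VP16-transfected cells and 100% = DMSO with cells lacking VP16; higher means less reporter light so more repression of VP16 activity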
An asterisk follows results filed as active; nt = no result shown; [ ] = dose if it differs, or a comment.

SMILES | miR-122 sensor | Jurkat NFkB inh | NR2E3 ag-1 | FGF22 binding | 697 NFkB inh | NR2E3 ag-2 | NR2E3 ag conf | VP16 counter
CC(=O)Nc1ccc(S(=O)(=O)NCCSCc2ccccc2Cl)cc1 | nt | 24 | 4 | 0 | -16 | 71* | 82* | 65
CC(C)CNC(=S)N1CCC(c2nc(-c3ccc(F)cc3)no2)CC1 | 3 | 19 | 0 | 0 | -34 | 67 | 88* | 67
Cc1ccc(NC(=O)Cc2c(F)cccc2Cl)cc1S(=O)(=O)N1CCOCC1 | 15 | -15 | nt | 0 | -15 | -8 | nt | nt
O=C(Nc1cccc(C(F)(F)F)c1)N1CCC(c2nc(-c3ccc(F)cc3)no2)CC1 | 3 | 37 | 3 | nt | -8 | 49 | 56 | 51
Cn1c(=O)cc(SCC(=O)NCc2ccc(F)cc2)c2ccccc21 | nt | 25 | -1 | 0 | -4 | -46 | nt | nt
C[C@H](CO)N1C[C@H](C)[C@H](CN(C)C(=O)c2cccnc2)Oc2ncc(/C=C/c3ccccc3)cc2C1=O | 6[16.7 µM] | nt | nt | 0 | nt | nt | nt | nt
CN(C)S(=O)(=O)c1ccc(C(=O)Nc2cc(S(=O)(=O)Nc3ccccc3Cl)ccc2N2CCCCC2)cc1 | 40 | -11 | 0 | nt | -13 | 48 | 85* | 63
CCCNC(=O)Nc1ccc2c(c1)C(=O)N(C)C[C@H](OC)[C@H](C)CN(Cc1cccnc1)[C@H](C)CO2 | nt | nt | nt | 0 | nt | nt | nt | nt
Cc1noc(C)c1COC(=O)c1ccc(F)c(S(=O)(=O)N2CCCCC2)c1 | nt | -8 | 0 | 0 | 4 | -25 | nt | nt
COc1ccc(S(=O)(=O)N(C)C[C@@H]2OCCCC[C@@H](C)Oc3ccc(NS(=O)(=O)c4cn(C)cn4)cc3C(=O)N([C@H](C)CO)C[C@@H]2C)cc1 | 1[16.7 µM] | nt | nt | 0 | nt | nt | nt | nt
N#C/C(=N\Nc1ccc(Cl)c(Cl)c1)C(=O)C1CC1 | 19 | -26 | 7 | 0 | -156 | 80* | 100* | 55
CCCN(C)C[C@H]1Oc2ncc(-c3cccnc3)cc2C(=O)N([C@H](C)CO)C[C@@H]1C | 9[16.7 µM] | nt | nt | 0 | nt | nt | nt | nt
COc1ccc(-c2csc(NC(=O)Cc3cc(OC)c(OC)c(OC)c3)n2)cc1OC | nt | 0 | -2 | 0 | -7 | 48 | 10 | 44
O=C(CCCN1C(=O)/C(=C/c2ccc3c(c2)OCO3)SC1=S)Nc1cccc(C(=O)O)c1 | -1 | 14 | 4 | nt | 18 | 66 | 43 | 68
CC(=NNC(=S)N1CCN(C2CCCCCC2)CC1)c1ccccn1 | 4 | nt | nt | 0 | nt | 78* | 19 | -7
CC(=O)N1CCN(CC(=O)Nc2ccc(Cl)c(S(=O)(=O)N(C)C)c2)CC1 | nt | 0 | 3 | 0 | 6 | 9 | nt | nt
COc1ccc(NC(=O)N(C)C[C@@H]2OCCCC[C@H](C)Oc3ccc(NC(=O)C4CCCCC4)cc3C(=O)N([C@H](C)CO)C[C@@H]2C)cc1 | 14[16.7 µM] | nt | nt | 0 | nt | nt | nt | nt
CN1CCc2c(sc(NC(=O)c3ccc([N+](=O)[O-])o3)c2C(N)=O)C1 | 3 | 15 | -5 | 0 | -5 | 57 | 49 | 40
COc1ccc(NS(=O)(=O)c2ccc3oc4ccccc4c3c2)cn1 | 26 | -1 | 5 | nt | -34 | 88* | 76* | 63
Cn1nc(C(C)(C)C)cc1C(=O)NCc1ccc2c(c1)OCO2 | -4 | 40 | -4 | 0 | 5 | 105* | 95* | 79*
CCOC(=O)C1=Nc2ccccc2C1=[N+]=[N-] | -4 | -26 | 1 | nt | -20 | 97* | 42 | 79*
COCC#Cc1cnc2c(c1)C(=O)N([C@H](C)CO)C[C@@H](C)[C@@H](CN(C)C(=O)Nc1ccccc1OC)O2 | 2[16.7 µM] | nt | nt | 0 | nt | nt | nt | nt
CCOC(=O)N1CCN(C(=O)c2ccc(S(=O)(=O)Nc3ccc(C)cc3)cc2)CC1 | nt | 16 | nt | 0 | -21 | 54 | 81* | 51
C[C@H]1CCCCO[C@H](CN(C)C(=O)Nc2ccc(F)cc2)[C@@H](C)CN([C@@H](C)CO)C(=O)c2cc(NC(=O)Cc3ccccc3)ccc2O1 | -7[16.7 µM] | nt | nt | 0 | nt | nt | nt | nt
N/C(=N\OC(=O)c1ccco1)c1ccc(Cl)cc1 | -7 | -91 | 2 | 0 | -143 | -52 | nt | nt
SMILES | miR-122 sensor | Jurkat NFkB inh | NR2E3 ag-1 | FGF22 binding | 697 NFkB inh | NR2E3 ag-2 | NR2E3 ag conf | VP16 counter
CN(C)S(=O)(=O)c1cccc(CSCc2cccc(S(=O)(=O)N(C)C)c2)c1 | -7 | 45 | 6 | 0 | -23 | 88* | 94* | 81*
O=C(Nc1cccc(Cl)c1)N[C@@H]1CC[C@@H](CCNC(=O)C2CCC2)O[C@@H]1CO | nt | nt | nt | 0 | nt | nt | nt | nt
COc1ccc(CNC(=O)C[C@H]2C[C@@H]3c4cc(NC(=O)C5CCC5)ccc4O[C@@H]3[C@@H](CO)O2)cc1 | -3[16.7 µM] | nt | nt | 0 | nt | nt | nt | nt
CC(=O)c1c(C)[nH]c(C(=O)OCc2cccc(C)c2)c1C | -1 | -17 | 2 | 0 | -67 | 48 | 28 | 1
Cc1ccc(Cl)cc1N1CCN(C(=O)CN(C2CCCCC2)S(C)(=O)=O)CC1 | -8 | -4 | 3 | nt | -42 | 53 | 61 | 61
CC1Cc2ccccc2N1C(=O)CN1CCC(n2nnc3cc(C(F)(F)F)ccc32)CC1 (centres undefined) | -8 | 6 | 2 | nt | 6 | 53 | 37 | 16
COCC(=O)N(C)C[C@H]1N[C@@](Cc2ccccc2)(C(=O)OC)[C@H]2C(=O)N(C)C(=O)[C@@H]12 | nt | -8 | nt | 0 | -26 | -16 | nt | nt
C[C@@H]1CN([C@@H](C)CO)C(=O)c2cc(NS(C)(=O)=O)ccc2O[C@@H](C)CCCCO[C@@H]1CN(C)Cc1ccncc1 | 4[16.7 µM] | nt | nt | 0 | nt | nt | nt | nt
CCOC(=O)C1CCN(C(=O)C2CCCN(S(=O)(=O)c3ccc(OCC)c(Cl)c3)C2)CC1 (centres undefined) | 2 | 12 | -2 | 0 | -39 | 70 | 21 | 51
Cc1ccc2nc(-c3ccc(NC(=O)CSCC(=O)O)cc3)sc2c1 | 0 | -136 | 1 | 0 | -103 | -202 | nt | nt
CCC(=O)N1[C@H](CO)[C@@H]2c3ccccc3N(C(=O)Nc3ccccc3Cl)C[C@@H]21 | -5[16.7 µM] | nt | nt | nt | nt | nt | nt | nt
COc1ccccc1NS(=O)(=O)c1cc(-c2cc(C)no2)ccc1OC | 53 | 18 | -4 | 0 | 8 | 2 | nt | nt
Nn1c(-c2cccs2)nc2sc3c(c2c1=O)CCCC3 | 3 | -136 | -3 | nt | -163 | -138 | nt | nt

High-throughput results: PubChem BioAssay, several laboratories
